Experimental data taken from ChEMBL document CHEMBL1156597, “Structure-activity relationship of kahalalide F synthetic analogues” (J Med Chem, 2008).

Assays:
LoVo [1] = experiment: Cytotoxicity against human LoVo cells after 48 hrs by SRB assay; assay type: functional; conditions: for CC50: read-out: LC50 (the source's name)
DU-145 = experiment: Cytotoxicity against human DU145 cells after 48 hrs by SRB assay; assay type: functional, cell-based; conditions: Homo sapiens, DU-145, 48 h; for CC50: read-out: LC50 (the source's name)
Method in brief: (§1)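 Cells grown in RPMI 1640 with 10% FBS and penicillin/streptomycin at 37 °C and 5% CO₂, trypsinized, then seeded at 5 × 10³/well. After 18 h drug-free attachment, samples in DMSO/EtOH/PBS (0.5:0.5:99) were added for 48 h continuous exposure. Cells were fixed with cold TCA (1 h, 4 °C) and stained with SRB (10 min). Tris-solubilized stain read at 490 nm. Triplicate wells, mean ± SD; GI₅₀ derived.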

[2] = Cytotoxicity against human IGROV-ET cells after 48 hrs by SRB assay; assay type: functional; conditions: for CC50: read-out: LC50 (the source's name); method in brief: as §1
SK-BR-3 = experiment: Cytotoxicity against human SKBR3 cells after 48 hrs by SRB assay; assay type: functional; conditions: SK-BR-3, 48 h; for CC50: read-out: LC50 (the source's name); method in brief: as §1
LoVo [3] = experiment: Cytotoxicity against human doxorubicin resistant LoVo cells after 48 hrs by SRB assay; assay type: functional; conditions: for CC50: read-out: LC50 (the source's name); method in brief: as §1
K562 = experiment: Cytotoxicity against human K562 cells after 48 hrs by SRB assay; assay type: functional; conditions: K562, 48 h; for CC50: read-out: LC50 (the source's name); method in brief: as §1
[4] = Cytotoxicity against human HeLa-APL cells after 48 hrs by SRB assay; assay type: functional; method in brief: as §1
SK-MEL-28 = experiment: Cytotoxicity against human SK-MEL-28 cells after 48 hrs by SRB assay; assay type: functional, cell-based; conditions: Homo sapiens, SK-MEL-28, 48 h; for CC50: read-out: LC50 (the source's name); method in brief: as §1
PANC-1 = experiment: Cytotoxicity against human PANC1 cells after 48 hrs by SRB assay; assay type: functional; conditions: PANC-1, 48 h; for CC50: read-out: LC50 (the source's name); method in brief: as §1
[5] = Cytotoxicity against human IGROV cells after 48 hrs by SRB assay; assay type: functional; conditions: for CC50: read-out: LC50 (the source's name); method in brief: as §1
HeLa = experiment: Cytotoxicity against human HeLa cells after 48 hrs by SRB assay; assay type: functional; conditions: for CC50: read-out: LC50 (the source's name); method in brief: as §1
HT-29 = experiment: Cytotoxicity against human HT29 cells after 48 hrs by SRB assay; assay type: functional, cell-based; conditions: Homo sapiens, HT-29, 48 h; for CC50: read-out: LC50 (the source's name); method in brief: as §1
A549 = experiment: Cytotoxicity against human A549 cells after 48 hrs by SRB assay; assay type: functional, cell-based; conditions: Homo sapiens, A549, 48 h; method in brief: as §1

Compound	GI50 (LoVo [1]) [nM]	TGI (LoVo [1]) [nM]	CC50 (LoVo [1]) [nM]	GI50 (DU-145) [nM]	GI50 (DU-145; read-out: GI50) [nM]	CC50 (DU-145) [nM]	GI50 ([2]; read-out: GI50) [nM]	CC50 [2] [nM]	GI50 (SK-BR-3; read-out: GI50) [nM]	CC50 (SK-BR-3) [nM]	CC50 (LoVo [3]) [nM]	CC50 (K562) [nM]	LC50 (concentration giving 50% net cell kill) [4] [nM]	GI50 (SK-MEL-28; read-out: GI50) [nM]	CC50 (SK-MEL-28) [nM]	CC50 (PANC-1) [nM]	CC50 [5] [nM]	CC50 (HeLa) [nM]	CC50 (HT-29) [nM]	LC50 (A549) [nM]	other results
C/C=C1\NC(=O)[C@H](Cc2ccccc2)NC(=O)[C@@H](C(C)C)NC(=O)[C@@H]([C@H](C)CC)NC(=O)[C@H](NC(=O)[C@H](NC(=O)[C@H](CCCN)NC(=O)[C@H]2CCCN2C(=O)[C@H](NC(=O)[C@@H](NC(=O)[C@H](CCC(N)=O)NC(=O)[C@H](NC(=O)CCCC(C)C)C(C)C)C(C)C)C(C)C)[C@H](C)CC)[C@H](C)OC(=O)[C@H](C(C)C)NC1=O	258	325	357	913	913	913	477	561	151	300	348	1900	955	1170	1170	1740	456	946	436	1140	GI50 [2]: 575 nM; TGI (SK-BR-3): 173 nM; GI50 (K562): 1900 nM; TGI (K562): 1900 nM; TGI (SK-MEL-28): 1170 nM; GI50 (PANC-1): 1740 nM; TGI (PANC-1): 1740 nM; GI50 [5]: 406 nM; GI50 ([5]; read-out: GI50): 357 nM; GI50 (HT-29): 448 nM; TGI (HT-29): 455 nM; TGI (A549): 1140 nM; GI50 (A549; read-out: GI50): 1140 nM
C/C=C1\NC(=O)[C@H](Cc2ccc3ccccc3c2)NC(=O)[C@@H](C(C)C)NC(=O)[C@@H]([C@H](C)CC)NC(=O)[C@H](NC(=O)[C@H](NC(=O)[C@H](CCCN)NC(=O)[C@H]2CCCN2C(=O)[C@H](NC(=O)[C@@H](NC(=O)[C@@H](NC(=O)[C@H](NC(=O)CCCC(C)C)C(C)C)[C@@H](C)O)C(C)C)C(C)C)[C@H](C)CC)[C@H](C)OC(=O)[C@H](C(C)C)NC1=O	–	22.9	34.4	116	50.9	224	46.4	120	21.7	32.7	148	1320	205	135	339	1370	44.3	220	60.9	343	TGI [2]: 60.4 nM; GI50 (SK-BR-3): 18.8 nM; GI50 (LoVo [3]): 29.5 nM; TGI (LoVo [3]): 29 nM; GI50 (K562): 287 nM; TGI (K562): 679 nM; GI50 [4]: 77.5 nM; TGI [4]: 91.7 nM; GI50 (SK-MEL-28): 213 nM; GI50 (PANC-1): 606 nM; TGI (PANC-1): 909 nM; GI50 [5]: 37.2 nM; GI50 ([5]; read-out: GI50): 27.3 nM; GI50 (HeLa): 71.6 nM; TGI (HeLa): 94.6 nM; GI50 (HT-29): 37.9 nM; TGI (HT-29): 39.1 nM; GI50 (A549): 194 nM; GI50 (A549; read-out: GI50): 110 nM
C/C=C1\NC(=O)[C@H](Cc2ccc(OC)cc2)NC(=O)[C@@H](C(C)C)NC(=O)[C@@H]([C@H](C)CC)NC(=O)[C@H](NC(=O)[C@H](NC(=O)[C@H](CCCN)NC(=O)[C@H]2CCCN2C(=O)[C@H](NC(=O)[C@@H](NC(=O)[C@@H](NC(=O)[C@H](NC(=O)CC[C@@H](C)CC)C(C)C)[C@@H](C)O)C(C)C)C(C)C)[C@H](C)CC)[C@H](C)OC(=O)[C@H](C(C)C)NC1=O	320	285	106	947	858	1060	295	465	283	824	79.2	1890	1220	1190	1280	1990	581	943	45.4	6420	GI50 [2]: 384 nM; TGI (SK-BR-3): 284 nM; GI50 (LoVo [3]): 237 nM; TGI (LoVo [3]): 214 nM; GI50 [4]: 1010 nM; TGI [4]: 1160 nM; TGI (SK-MEL-28): 1230 nM; GI50 (PANC-1): 3120 nM; TGI (PANC-1): 4340 nM; GI50 [5]: 502 nM; GI50 ([5]; read-out: GI50): 442 nM; GI50 (HeLa): 766 nM; TGI (HeLa): 848 nM; GI50 (A549): 557 nM; GI50 (A549; read-out: GI50): 526 nM
C/C=C1\NC(=O)[C@H](Cc2ccc(F)c(F)c2)NC(=O)[C@@H](C(C)C)NC(=O)[C@@H]([C@H](C)CC)NC(=O)[C@H](NC(=O)[C@H](NC(=O)[C@H](CCCN)NC(=O)[C@H]2CCCN2C(=O)[C@H](NC(=O)[C@@H](NC(=O)[C@@H](NC(=O)[C@H](NC(=O)CCCC(C)C)C(C)C)[C@@H](C)O)C(C)C)C(C)C)[C@H](C)CC)[C@H](C)OC(=O)[C@H](C(C)C)NC1=O	12.8	21.2	25.9	131	43	243	47	515	30	134	52.8	1610	271	128	323	1650	156	466	90.4	968	TGI [2]: 76.7 nM; GI50 (SK-BR-3): 31.9 nM; GI50 (LoVo [3]): 18.4 nM; TGI (LoVo [3]): 20.5 nM; GI50 (K562): 732 nM; TGI (K562): 1090 nM; GI50 [4]: 155 nM; TGI [4]: 166 nM; GI50 (SK-MEL-28): 203 nM; GI50 (PANC-1): 575 nM; TGI (PANC-1): 979 nM; GI50 [5]: 86.8 nM; GI50 ([5]; read-out: GI50): 37.9 nM; GI50 (HeLa): 98.1 nM; TGI (HeLa): 177 nM; GI50 (HT-29): 30.4 nM; TGI (HT-29): 28.7 nM; GI50 (A549): 293 nM; GI50 (A549; read-out: GI50): 137 nM
C/C=C1\NC(=O)[C@H](Cc2cccc(Cl)c2)NC(=O)[C@@H](C(C)C)NC(=O)[C@@H]([C@H](C)CC)NC(=O)[C@H](NC(=O)[C@H](NC(=O)[C@H](CCCN)NC(=O)[C@H]2CCCN2C(=O)[C@H](NC(=O)[C@@H](NC(=O)[C@@H](NC(=O)[C@H](NC(=O)CCCC(C)C)C(C)C)[C@@H](C)O)C(C)C)C(C)C)[C@H](C)CC)[C@H](C)OC(=O)[C@H](C(C)C)NC1=O	18.5	27.9	69.1	173	100	305	71.2	163	49.6	48.3	340	1730	275	183	738	1700	48.5	256	153	911	TGI [2]: 97 nM; GI50 (SK-BR-3): 41.9 nM; GI50 (LoVo [3]): 40.8 nM; TGI (LoVo [3]): 35.7 nM; GI50 (K562): 867 nM; TGI (K562): 1220 nM; GI50 [4]: 191 nM; TGI [4]: 172 nM; GI50 (SK-MEL-28): 313 nM; GI50 (PANC-1): 869 nM; TGI (PANC-1): 1700 nM; GI50 [5]: 44.7 nM; GI50 ([5]; read-out: GI50): 41 nM; GI50 (HeLa): 98.3 nM; TGI (HeLa): 131 nM; GI50 (HT-29): 40.2 nM; TGI (HT-29): 42.5 nM; GI50 (A549): 429 nM; GI50 (A549; read-out: GI50): 194 nM
C/C=C1\NC(=O)[C@H](Cc2ccc(O)cc2)NC(=O)[C@@H](C(C)C)NC(=O)[C@@H]([C@H](C)CC)NC(=O)[C@H](NC(=O)[C@H](NC(=O)[C@H](CCCN)NC(=O)[C@H]2CCCN2C(=O)[C@H](NC(=O)[C@@H](NC(=O)[C@@H](NC(=O)[C@H](NC(=O)CC[C@@H](C)CC)C(C)C)[C@@H](C)O)C(C)C)C(C)C)[C@H](C)CC)[C@H](C)OC(=O)[C@H](C(C)C)NC1=O	1830	2310	2690	–	–	1930	–	1000	–	184	2170	2700	1980	2370	2100	2020	970	2100	748	1840	GI50 (LoVo [3]): 1030 nM; TGI (LoVo [3]): 1720 nM; GI50 (K562): 4920 nM; TGI (K562): 4300 nM; TGI (SK-MEL-28): 3820 nM; GI50 (HeLa): 3620 nM; TGI (HeLa): 4340 nM
